Measurements: ChEMBL document CHEMBL1134309, “O-Phosphonatomethylcholine, its analogues, alkyl esters, and their biological activity” (J Med Chem, 2001)

How the values were obtained:
MES-SA (Homo sapiens) [1] = assay: In vitro cytotoxic activity against uterine sarcoma (MES-SA) cells assayed by inhibition of [3H]-labeled thymidine incorporation
DU-145 [2] = assay: In vitro cytotoxic activity against prostate carcinoma (DU-145) cells assayed by inhibition of [3H]-labeled thymidine incorporation; type: functional, cell-based; settings: Homo sapiens
In short: (§1)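 Human tumour lines in 10% FBS medium (HT-29 and MES-SA in McCoy's 5a; NCI-H460 in RPMI 1640; DU-145 in MEM/Earle's), 37 °C, 5% CO2. Trypsin/EDTA-harvested, plated at 1 × 10⁴ cells/well, attached ~4 h. Serial dilutions tested, 8 wells/concentration. [methyl-³H]thymidine, 0.25 μCi/well, added at 24 h, then 48 more h (72 h total). Cells Triton-lysed, filter-harvested, counted. IC50 is the average of 3–5 determinations.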

HT-29 [3] = assay: In vitro cytotoxic activity against colon adenocarcinoma (HT-29) cells assayed by inhibition of [3H]-labeled thymidine incorporation; type: functional, cell-based; settings: Homo sapiens
In short: as §1

NCI-H460 [4] = assay: In vitro cytotoxic activity against nonsmall cell lung carcinoma (NCI-H460) cells assayed by inhibition of [3H]-labeled thymidine incorporation; type: functional, cell-based; settings: Homo sapiens
In short: as §1

Lymphoma cell line = assay: Percent decrease of Lymphoma mass of animals treated with the compound; type: functional; design: scale not given: the % may be the effect or the level left
In short: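 Male SD rats, 2 months old, ~300 g, 4 per group. 10⁶ SD lymphoma cells given s.c. to the right flank. From day 10, drug in PBS pH 7.2 (3 mL, 1 mg/mL) was injected once daily next to the tumour for 10 days; controls got PBS only. Rats were killed 24 h later and lymphomas weighed. Result is mean mass decrease versus controls.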

DU-145 [5] = assay: In vitro cytotoxic activity against prostate carcinoma (DU-145) cells assayed by inhibition of [3H]-labeled thymidine incorporation; Not calculable; type: functional, cell-based, Homo sapiens
In short: as §1

MES-SA (Homo sapiens) [6] = assay: In vitro cytotoxic activity against uterine sarcoma (MES-SA) cells assayed by inhibition of [3H]-labeled thymidine incorporation; Not calculable
HT-29 [7] = assay: In vitro cytotoxic activity against colon adenocarcinoma (HT-29) cells assayed by inhibition of [3H]-labeled thymidine incorporation; Not calculable; type: functional, cell-based, Homo sapiens
In short: as §1

NCI-H460 [8] = assay: In vitro cytotoxic activity against nonsmall cell lung carcinoma (NCI-H460) cells assayed by inhibition of [3H]-labeled thymidine incorporation; Not calculable; type: functional, cell-based, Homo sapiens
In short: as §1

SMILES | IC50 (MES-SA (Homo sapiens) [1]) | IC50 (DU-145 [2]) | IC50 (HT-29 [3]) | IC50 (NCI-H460 [4]) | Activity (Lymphoma cell line) | IC50 (DU-145 [5]) | IC50 (MES-SA (Homo sapiens) [6]) | IC50 (HT-29 [7]) | IC50 (NCI-H460 [8])
Nc1ccn([C@@H]2O[C@H](CO)[C@@H](O)C2(F)F)c(=O)n1 [GEMCITABINE] | 9.2 nM | 0.0356 µM | 3 nM | 0.0078 µM | – | – | – | – | –
CCCCCCCCCCCCCCCCOP(=O)([O-])COCC[N+](C)(C)C | 2110 nM | 17.2 µM | 4760 nM | 15.7 µM | 41% | – | – | – | –
CCCCCCCCCCCCCCOP(=O)([O-])COCC[N+](C)(C)C | – | – | 12200 nM | 40.3 µM | 30% | Not calculable | Not calculable | – | –
CC[C@]1(O)C[C@H]2CN(CCc3c([nH]c4ccccc34)[C@@](C(=O)OC)(c3cc4c(cc3OC)N(C=O)[C@H]3[C@@](O)(C(=O)OC)[C@H](OC(C)=O)[C@]5(CC)C=CCN6CC[C@]43[C@@H]65)C2)C1 [VINCRISTINE] | 0.02 nM | 0.00112 µM | 0.01 nM | 0.00013 µM | – | – | – | – | –
CC(=O)O[C@H]1C(=O)[C@@]2(C)[C@H]([C@H](OC(=O)c3ccccc3)[C@]3(O)C[C@H](OC(=O)[C@H](O)[C@@H](NC(=O)c4ccccc4)c4ccccc4)C(C)=C1C3(C)C)[C@]1(OC(C)=O)CO[C@@H]1C[C@@H]2O [PACLITAXEL] | 0.04 nM | – | 0.16 nM | 0.00014 µM | – | – | – | – | –
CCCCCCCCCCCCCCCOP(=O)([O-])COCC[N+](C)(C)C | 9590 nM | 19.9 µM | – | 18 µM | – | – | – | Not calculable | –
CCCCCCCCCCCCCCCCOP(=O)([O-])OCC[N+](C)(C)C [MILTEFOSINE] | 5350 nM | 24.9 µM | 6150 nM | 6.62 µM | – | – | – | – | –
CCCCCCCCCCCCOP(=O)([O-])COCC[N+](C)(C)C | – | 133 µM | – | 138 µM | – | – | Not calculable | Not calculable | –
CCCCCCCCCCOP(=O)([O-])COCC[N+](C)(C)C | – | – | – | – | – | Not calculable | Not calculable | Not calculable | Not calculable
